Source: ChEMBL document CHEMBL3421632, “Rational design of triazololipopeptides analogs of kisspeptin inducing a long-lasting increase of gonadotropins” (J Med Chem, 2015)
Activity calls are given as the source filed them. The calls are words filed in the database; no cut-off is given here. *1 amine or outer side, *2 acyl side, *3 side chain or, on linkers, in order; H or OH if unused. Where a SMILES comes first, the peptide text is derived from it. Side-chain parts run from the residue outwards. [ ]: non-standard residue; d: D form. The star is where a group is joined. Glyψ(1,4-Tz)Leu = CC(C)C[C@@H](C(=O)[*:2])n1cc(CN[*:1])nn1; X1 = O=C(Cn1cc([C@H](Cc2ccccc2)N[*:1])nn1)[*:2]; γGlu = O=C(O)[C@H](CCC(=O)[*:2])N[*:1]; Palmitoyl = CCCCCCCCCCCCCCCC(=O)*

Assays:
[1] = target: T1, KiSS-1 receptor (Homo sapiens, UniProt Q969F8); test: Agonist activity at human wild-type KISS1R expressed in HEK293 cells assessed as induction of intracellular Ca2+ mobilization after 30 mins by Fluo4 NW Ca2+ assay; format: functional, cell-based
Procedure, shortened: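 HEK293 stably expressing HA-tagged wild-type human KISS1R, plated 40 000 cells/well 48 h prior. Loaded with Fluo4 NW dye 30 min at 37 °C plus 30 min at rt. Basal read 5× at 7 s intervals, compound added (final 1 pM–1 μM), Ca2+ followed 7 min. Mean basal subtracted, AUC plotted against concentration, sigmoid fit gives EC50. Nontransfected HEK293 served as control.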

[2] = Stability in Ile-de-France ewe serum assessed as intact compound level at 50 uM incubated for 6 hrs by HPLC method; format: ADME, cell-free, Ovis aries; settings: female, sheep, read-out: Stability
Procedure, shortened: (§1)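 Ile-de-France ewe serum, stored at −20 °C and preheated 30 min at 39 °C. Peptide at 50 μM final, with L-phenylalaninol internal calibrator, incubated at 39 °C. Proteins precipitated with MeCN and spun; supernatant run on RP-HPLC (2–52% MeCN/0.1% TFA over 5 min, UV 214 nm, plus MS). Intact peak given as % of t = 0 area; five independent experiments.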

[3] = target: T1, KiSS-1 receptor; test: Potency index, ratio of EC50 for KP10 to EC50 for compound for agonist activity at human wild-type KISS1R expressed in HEK293 cells assessed as induction of intracellular Ca2+ mobilization after 30 mins by Fluo4 NW Ca2+ assay; format: functional, cell-based
Procedure, shortened: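 Ratio of KP10 EC50 to analog EC50, both measured by Fluo4 NW Ca2+ mobilization in HEK293 cells stably expressing HA-tagged human KISS1R. AUC from 7 min of monitoring, concentrations 1 pM–1 μM, sigmoid fit.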

[4] = test system: Ovis aries; test: Increase in total plasma LH level in anoestrus Ile-de-France ewe at 5 nmol, iv by radioimmunoassay; format: functional, organism-based
Procedure, shortened: (§2)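 Intact acyclic anoestrous Ile-de-France ewes (3–5 y, 55–70 kg), jugular catheter placed the day before. Single iv bolus of 1–15 nmol/ewe. Basal LH taken every 10 min for 30 min, then every 10 min for 2 h, every 20 min for 4 h, then hourly. Plasma LH by RIA (1051-CY-LH standard, sensitivity 0.1 ng/mL). Peak, duration and AUC derived; mean ± SEM, N = 4–6.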

[5] = test system: Ovis aries; test: Increase in maximal amplitude of plasma LH level in anoestrus Ile-de-France ewe at 5 nmol, iv by radioimmunoassay (reference value: 0.4 +/- 0.2 ng/ml); format: functional; procedure, shortened: as §2
[6] = test system: Ovis aries; test: Increase in duration of increase of plasma LH level in anoestrus Ile-de-France ewe at 5 nmol, iv by radioimmunoassay; format: functional; procedure, shortened: as §2
[7] = test system: Ovis aries; test: Increase in maximal amplitude of plasma LH level in anoestrus Ile-de-France ewe at 1 to 15 nmol, iv by radioimmunoassay; format: functional, organism-based; procedure, shortened: as §2
[8] = test system: Ovis aries; test: Increase in time duration of increase of plasma LH level in anoestrus Ile-de-France ewe at 1 to 15 nmol, iv by radioimmunoassay; format: functional, organism-based; procedure, shortened: as §2
[9] = test system: Ovis aries; test: Increase in total plasma LH level in anoestrus Ile-de-France ewe at 1 to 15 nmol, iv by radioimmunoassay; format: functional, organism-based; procedure, shortened: as §2
[10] = target: Neuropeptide FF receptor 1 (Homo sapiens, UniProt Q9GZQ6); test: Agonist activity at human NPFF1R expressed in CHO cells assessed as effect on forskolin-induced cAMP accumulation after 15 mins by luminescence based assay; format: functional, cell-based
Procedure, shortened: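 CHO cells stably expressing hNPFF1R (Gαi-coupled), transfected with GloSensor; seeded 30 000 cells/well 24 h before, PBS-washed twice, loaded with GloSensor cAMP reagent 2 h. Compound added, luminescence read 15 min, then 300 nM forskolin + 0.25 mM IBMX added and read a further 120 min. Signal AUC plotted against concentration, sigmoid fit for EC50.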

[11] = species: Homo sapiens; test: Selectivity index, ratio of EC50 for human NPFF1R to EC50 for human wild-type KISS1R
[12] = Stability in Ile-de-France ewe serum assessed as intact compound level at 50 uM incubated for 1 hr by HPLC method; format: ADME, cell-free, Ovis aries; settings: sheep, BLD = below limit of detection; procedure, shortened: as §1
[13] = test system: Ovis aries; test: Increase in maximal amplitude of plasma LH level in anoestrus Ile-de-France ewe at 5 nmol, iv by radioimmunoassay (reference value: 0.6 +/- 0.5 ng/ml); format: functional; procedure, shortened: as §2

T1 sequence (Q969F8 whole entry): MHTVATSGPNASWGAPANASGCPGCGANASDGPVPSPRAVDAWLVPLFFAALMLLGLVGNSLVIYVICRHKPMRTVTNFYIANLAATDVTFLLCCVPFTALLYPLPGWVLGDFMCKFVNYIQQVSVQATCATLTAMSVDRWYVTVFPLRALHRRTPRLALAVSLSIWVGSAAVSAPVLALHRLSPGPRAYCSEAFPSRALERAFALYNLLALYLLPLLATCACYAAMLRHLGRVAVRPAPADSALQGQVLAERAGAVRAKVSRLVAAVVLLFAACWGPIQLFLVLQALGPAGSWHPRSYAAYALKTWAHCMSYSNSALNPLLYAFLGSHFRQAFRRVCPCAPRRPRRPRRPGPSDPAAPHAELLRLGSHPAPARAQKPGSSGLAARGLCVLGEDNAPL
Neuropeptide FF receptor 1, sequence (Q9GZQ6 whole entry): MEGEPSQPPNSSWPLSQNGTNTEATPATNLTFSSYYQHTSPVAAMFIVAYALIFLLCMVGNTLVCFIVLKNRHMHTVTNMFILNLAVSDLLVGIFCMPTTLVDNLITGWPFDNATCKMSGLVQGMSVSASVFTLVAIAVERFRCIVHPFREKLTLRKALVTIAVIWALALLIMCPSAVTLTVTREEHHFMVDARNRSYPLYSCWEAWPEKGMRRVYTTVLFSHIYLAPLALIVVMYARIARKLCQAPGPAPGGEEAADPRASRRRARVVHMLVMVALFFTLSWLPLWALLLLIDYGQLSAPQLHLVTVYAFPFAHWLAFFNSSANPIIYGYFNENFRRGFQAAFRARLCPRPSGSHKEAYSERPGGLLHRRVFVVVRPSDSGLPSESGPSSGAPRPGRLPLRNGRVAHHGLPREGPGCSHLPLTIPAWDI

CC(=O)N[C@@H](Cc1ccc(O)cc1)C(=O)N[C@@H](CC(N)=O)C(=O)N[C@@H](Cc1c[nH]c2ccccc12)C(=O)N[C@@H](CC(N)=O)C(=O)N[C@@H](CO)C(=O)N[C@@H](Cc1ccccc1)C(=O)NCc1cn([C@@H](CC(C)C)C(=O)N[C@@H](CCCNC(=N)N)C(=O)N[C@@H](Cc2ccc(O)cc2)C(N)=O)nn1 (Ac-YNWNSF[Glyψ(1,4-Tz)Leu]RY-NH2)
EC50 [1]: 0.07 nM
remaining at 6 h, 50 µM [2]: 40.8%
Ratio EC50 [3]: 30
Activity [4]: Active
Activity [5]: 5.4 ng/mL
fold change (FC) [6]: >2
Activity [7]: Active
Activity [8]: Active
Activity [9]: Active
EC50 [10]: > 5000 nM
Ratio EC50 [11]: > 10000

Ac-YNWK(Ac)SFGLRY-NH2
EC50 [1]: 13.9 nM

CCCCCCCCCCCCCCCC(=O)N[C@@H](CCC(=O)NCCCC[C@H](NC(=O)[C@H](CC(N)=O)NC(=O)[C@H](Cc1ccc(O)cc1)NC(C)=O)C(=O)N[C@@H](CC(N)=O)C(=O)N[C@@H](CO)C(=O)N[C@@H](Cc1ccccc1)C(=O)NCC(=O)N[C@@H](CC(C)C)C(=O)N[C@@H](CCCNC(=N)N)C(=O)N[C@@H](Cc1ccc(O)cc1)C(N)=O)C(=O)O (Ac-YNK([γGlu-Palmitoyl])NSFGLRY-NH2)
EC50 [1]: 24.4 nM

Ac-YNK(Ac)NSFGLRY-NH2
EC50 [1]: 0.08 nM

CCCCCCCCCCCCCCCC(=O)N[C@@H](CCC(=O)NCCCC[C@H](NC(=O)[C@H](CC(N)=O)NC(=O)[C@H](Cc1ccc(O)cc1)NC(C)=O)C(=O)N[C@@H](CC(N)=O)C(=O)N[C@@H](CO)C(=O)N[C@@H](Cc1ccccc1)C(=O)NCc1cn([C@@H](CC(C)C)C(=O)N[C@@H](CCCNC(=N)N)C(=O)N[C@@H](Cc2ccc(O)cc2)C(N)=O)nn1)C(=O)O (Ac-YNK([γGlu-Palmitoyl])NSF[Glyψ(1,4-Tz)Leu]RY-NH2)
EC50 [1]: 216 nM

Ac-K(Ac)NWNSFGLRY-NH2
EC50 [1]: 0.9 nM

H-YNWNSFGLRY-NH2
EC50 [1]: 2.5 nM
Stability [12]: BLD
Activity [13]: 3.3 ng/mL

Ac-YNWNSFGLRY-NH2
EC50 [1]: 0.07 nM
remaining at 6 h, 50 µM [2]: 2.6%
Activity [13]: 3.9 ng/mL
Activity [4]: Active
Activity [6]: Active
EC50 [10]: > 5000 nM
Ratio EC50 [11]: > 10000

CC(=O)N[C@@H](Cc1ccc(O)cc1)C(=O)N[C@@H](CC(N)=O)C(=O)N[C@@H](Cc1c[nH]c2ccccc12)C(=O)N[C@@H](CC(N)=O)C(=O)N[C@@H](CO)C(=O)N[C@@H](Cc1ccccc1)c1cn(CC(=O)N[C@@H](CC(C)C)C(=O)N[C@@H](CCCNC(=N)N)C(=O)N[C@@H](Cc2ccc(O)cc2)C(N)=O)nn1 (Ac-YNWNS[X1]LRY-NH2)
EC50 [1]: 0.6 nM
remaining at 6 h, 50 µM [2]: 61.4%
